Reference: paper PMC5089614 (British Journal of Clinical Pharmacology, 2016)
“Also recorded” adds a separate entry of the source.

Assay: Safety/tolerability: adverse events graded by NCI CTCAE v4.03
Format: in vivo, human
Summary of the method: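 Solid tumour patients got oral test compound by hepatic group: normal 4 mg, moderate 2.3 mg, severe 1.5 mg. Dosing continued in a second part, with escalation allowed up to 4 mg. AEs were monitored from first dose until 30 days after the last dose and graded by CTCAE v4.03. Safety population was all patients with ≥1 dose. Investigators assigned relatedness.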

[1] = moderate impairment 2.3 mg (n = 15)
[2] = n = 1, not attributed to ixazomib

## CC(C)C[C@H](NC(=O)CNC(=O)c1cc(Cl)ccc1Cl)B(O)O [ixazomib]
All patients (N = 48)
  Drug-related AEs, patients: 46%
  Drug-related decreased appetite: 8%
  Drug-related dehydration: 6%
  Drug-related diarrhoea: 6%
  Drug-related fatigue: 8%
  Drug-related nausea: 17%
  Drug-related vomiting: 10%
  drug-related serious dehydration: 4%
  drug-related serious dyspnoea: 2%
  drug-related serious fall: 2%
  drug-related serious oesophageal ulcer: 2%
  grade 3 drug-related anaemia: 2%
  grade 3 drug-related dehydration: 6%
  grade 3 drug-related fall: 2%
  grade 3 drug-related fatigue: 4%
  grade 4 drug-related AE: no drug‐related grade 4 adverse events; also recorded: no patient had a grade 4 drug‐related AE
  patients with serious AEs: 65%
  rate of on-study deaths: 29%
All patients, none related to ixazomib, all related to progressive disease
  on-study deaths, number: 14
Five serious AEs in four patients
  patients with drug-related serious AEs: 8%
Moderate hepatic impairment, 2.3 mg
  incidence of drug-related grade ≥3 AEs: 20%
[1]
  Abdominal pain, any-grade TEAE: 2 (13) n (%)
  Acute renal failure, any-grade TEAE: 1 (7) n (%)
  Acute renal failure, grade ≥3 TEAE: 1 (7) n (%)
  Anaemia, any-grade TEAE: 3 (20) n (%)
  Anaemia, grade ≥3 TEAE: 1 (7) n (%)
  Any-grade AE: 15 (100) n (%)
  Ascites, any-grade TEAE: 3 (20) n (%)
  Ascites, grade ≥3 TEAE: 2 (13) n (%)
  Back pain, any-grade TEAE: 0 n (%)
  Cough, any-grade TEAE: 2 (13) n (%)
  Decreased appetite, any-grade TEAE: 2 (13) n (%)
  Dehydration, any-grade TEAE: 2 (13) n (%)
  Dehydration, grade ≥3 TEAE: 2 (13) n (%)
  Diarrhoea, any-grade TEAE: 1 (7) n (%)
  Dyspnoea, any-grade TEAE: 3 (20) n (%)
  Fatigue, any-grade TEAE: 4 (27) n (%)
  Fatigue, grade ≥3 TEAE: 1 (7) n (%)
  Grade ≥3 AE: 13 (87) n (%)
  Hyperbilirubinaemia, any-grade TEAE: 5 (33) n (%)
  Hyperbilirubinaemia, grade ≥3 TEAE: 5 (33) n (%)
  Hyperkalaemia, any-grade TEAE: 2 (13) n (%)
  Hypotension, any-grade TEAE: 1 (7) n (%)
  Hypotension, grade ≥3 TEAE: 1 (7) n (%)
  Insomnia, any-grade TEAE: 2 (13) n (%)
  Leukocytosis, grade ≥3 TEAE: 1 (7) n (%)
  Nausea, any-grade TEAE: 4 (27) n (%)
  Peripheral oedema, any-grade TEAE: 9 (60) n (%)
  Pyrexia, any-grade TEAE: 2 (13) n (%)
  Upper abdominal pain, any-grade TEAE: 1 (7) n (%)
  Vomiting, any-grade TEAE: 2 (13) n (%)
[2]
  discontinuation owing to acute hepatic failure: 2%
  discontinuation owing to acute renal failure: 2%
  discontinuation owing to axillary pain/groin pain: 2%
  discontinuation owing to confusional state: 2%
  discontinuation owing to peritoneal haemorrhage: 2%
  discontinuation owing to progression of pancreatic carcinoma: 2%
Normal function 4 mg (n = 13)
  Abdominal pain, any-grade TEAE: 2 (15) n (%)
  Acute renal failure, any-grade TEAE: 0 n (%)
  Acute renal failure, grade ≥3 TEAE: 0 n (%)
  Anaemia, any-grade TEAE: 2 (15) n (%)
  Anaemia, grade ≥3 TEAE: 1 (8) n (%)
  Any-grade AE: 13 (100) n (%)
  Ascites, any-grade TEAE: 0 n (%)
  Ascites, grade ≥3 TEAE: 0 n (%)
  Back pain, any-grade TEAE: 2 (15) n (%)
  Cough, any-grade TEAE: 1 (8) n (%)
  Decreased appetite, any-grade TEAE: 7 (54) n (%)
  Dehydration, any-grade TEAE: 3 (23) n (%)
  Dehydration, grade ≥3 TEAE: 0 n (%)
  Diarrhoea, any-grade TEAE: 4 (31) n (%)
  Dyspnoea, any-grade TEAE: 4 (31) n (%)
  Fatigue, any-grade TEAE: 6 (46) n (%)
  Fatigue, grade ≥3 TEAE: 2 (15) n (%)
  Grade ≥3 AE: 6 (46) n (%)
  Hyperbilirubinaemia, any-grade TEAE: 0 n (%)
  Hyperbilirubinaemia, grade ≥3 TEAE: 0 n (%)
  Hyperkalaemia, any-grade TEAE: 1 (8) n (%)
